Test results published in ChEMBL document CHEMBL2331340, “Novel antitumor indolizino[6,7-b]indoles with multiple modes of action: DNA cross-linking and topoisomerase I and II inhibition” (J Med Chem, 2013).
Calls of active or inactive are those of the source. The rule behind the calls is not given here.

What was measured:
HCT-116 = test: Cytotoxicity against human HCT116 cells after 72 hrs by Alamar blue assay; type: functional, cell-based; conditions: HCT-116, 72 h
Outline: (§1)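 Cells exposed to compound for 72 h, then Alamar blue added with a further 10−12 h at 37 °C and a spectrophotometric read. IC50 from six or seven concentrations by median-effect analysis; mean ± STDEV, n = 3. CL141T is a line derived from a patient lung tumor passaged as a SCID mouse xenograft.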

NCI-H460 = test: Induction of apoptosis in human H460 cells assessed as increase in cleaved PARP expression at IC50 after 24 to 72 hrs by Western blotting analysis; type: functional, cell-based
Outline: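 H460 cells treated at IC50 for 24 and 72 h. Lysate proteins separated by SDS-PAGE and blotted to nitrocellulose, blocked in 5% milk/PBST. Primary antibodies to caspase-3, caspase-7, PARP (full-length and cleaved) and β-actin applied for 1 h at room temperature or overnight at 4 °C; HRP secondary with ECL detection.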

[1] = Cytotoxicity against human H460 cells after 72 hrs by Alamar blue assay; type: functional, cell-based; conditions: NCI-H460, 72 h; outline: as §1
[2] = Cytotoxicity against human OECM1 cells after 72 hrs by Alamar blue assay; type: functional, cell-based; conditions: OECM1, 72 h; outline: as §1
[3] = target: DNA topoisomerase 2-alpha (Homo sapiens) (UniProt P11388); test: Inhibition of DNA topoisomerase 2 (unknown origin)-mediated relaxation of supercoiled pHOT DNA after 30 to 45 mins by agarose gel electrophoresis
Chain of DNA topoisomerase 2-alpha (Homo sapiens) (P11388 whole entry): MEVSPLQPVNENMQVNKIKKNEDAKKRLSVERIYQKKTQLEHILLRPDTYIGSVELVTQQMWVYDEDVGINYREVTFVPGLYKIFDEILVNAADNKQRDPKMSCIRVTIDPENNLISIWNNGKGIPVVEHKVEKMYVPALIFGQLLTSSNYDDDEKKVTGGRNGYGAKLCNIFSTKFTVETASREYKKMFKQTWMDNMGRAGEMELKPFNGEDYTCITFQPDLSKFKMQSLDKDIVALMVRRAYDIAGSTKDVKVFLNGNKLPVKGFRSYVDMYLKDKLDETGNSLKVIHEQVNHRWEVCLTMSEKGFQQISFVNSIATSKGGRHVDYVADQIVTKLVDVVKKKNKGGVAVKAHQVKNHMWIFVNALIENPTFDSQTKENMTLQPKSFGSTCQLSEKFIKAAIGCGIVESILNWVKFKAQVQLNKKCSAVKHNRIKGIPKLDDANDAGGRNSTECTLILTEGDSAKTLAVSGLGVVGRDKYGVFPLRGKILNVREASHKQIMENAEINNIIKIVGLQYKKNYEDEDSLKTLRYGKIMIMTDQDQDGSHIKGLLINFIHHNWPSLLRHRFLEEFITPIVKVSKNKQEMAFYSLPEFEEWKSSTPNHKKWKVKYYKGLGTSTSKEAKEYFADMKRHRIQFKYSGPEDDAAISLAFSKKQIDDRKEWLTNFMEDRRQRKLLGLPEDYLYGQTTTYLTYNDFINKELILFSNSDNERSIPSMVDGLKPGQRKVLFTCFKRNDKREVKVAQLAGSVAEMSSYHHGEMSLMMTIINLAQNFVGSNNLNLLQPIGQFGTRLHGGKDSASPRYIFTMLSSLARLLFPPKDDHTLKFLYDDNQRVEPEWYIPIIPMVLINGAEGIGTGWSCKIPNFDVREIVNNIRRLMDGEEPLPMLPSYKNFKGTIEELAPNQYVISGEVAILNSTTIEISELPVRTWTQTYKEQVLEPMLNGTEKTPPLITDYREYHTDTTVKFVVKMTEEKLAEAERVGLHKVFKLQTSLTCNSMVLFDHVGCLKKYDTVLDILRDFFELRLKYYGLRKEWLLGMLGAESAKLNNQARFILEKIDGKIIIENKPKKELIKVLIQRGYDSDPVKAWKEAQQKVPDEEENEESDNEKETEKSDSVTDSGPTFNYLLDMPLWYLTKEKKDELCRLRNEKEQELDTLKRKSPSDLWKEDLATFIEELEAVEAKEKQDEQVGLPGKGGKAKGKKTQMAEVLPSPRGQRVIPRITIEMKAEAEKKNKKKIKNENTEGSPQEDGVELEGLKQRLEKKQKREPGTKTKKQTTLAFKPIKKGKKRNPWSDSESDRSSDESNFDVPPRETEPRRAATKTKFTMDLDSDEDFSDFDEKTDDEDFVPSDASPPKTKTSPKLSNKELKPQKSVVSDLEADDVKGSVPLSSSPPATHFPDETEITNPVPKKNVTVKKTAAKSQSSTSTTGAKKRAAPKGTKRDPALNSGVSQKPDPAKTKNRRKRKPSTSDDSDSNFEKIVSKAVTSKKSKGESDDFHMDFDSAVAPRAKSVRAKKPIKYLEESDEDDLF
Outline: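 Supercoiled pHOT DNA (125 ng) with compound in buffer stated as 0.5 M Tris-HCl pH 8.0, 1.5 M NaCl, 100 mM MgCl2, 5 mM DTT, 300 μg/mL BSA, 20 mM ATP, at 37 °C. Methods state 6 units topo II, figure legend 5 units; 30−45 min, SDS stop. Products run on 1% agarose and stained with ethidium bromide.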

[4] = Cell cycle arrest in human CL141T cells assessed as accumulation at G1 phase at 1 x IC50 to 2 x IC50 after 24 hrs by propidium iodide staining-based FACS flow cytometric analysis; type: functional
Outline: (§2)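 CL141T cells treated at 0.5-, 1- and 2-fold IC50 for 24, 48 and 72 h. Cells fixed in ice-cold 70% EtOH, then stained with 4 μg/mL propidium iodide in PBS with 1% Triton X-100 and 0.1 mg/mL RNase A. Phase distribution from flow cytometry DNA histograms; sub-G1 fraction scored as well.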

[5] = Cell cycle arrest in human CL141T cells assessed as accumulation at G2/M phase at 0.5 x IC50 to 1 x IC50 after 48 to 72 hrs by propidium iodide staining-based FACS flow cytometric analysis; type: functional; outline: as §2
[6] = Cytotoxicity against human CL141T cells after 72 hrs by Alamar blue assay; type: functional, cell-based; outline: as §1
[7] = Cytotoxicity against human MES-SA/Dx5 cells after 72 hrs by Presto Blue assay; type: functional, cell-based; conditions: MES-SA/Dx5, 72 h
Outline: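 MES-SA and doxorubicin-resistant MES-SA/dx5 cells exposed for 72 h, then PrestoBlue added for 3 h at 37 °C, absorbance read at 570 and 600 nm. IC50 by median-effect analysis of six or seven concentrations; mean ± STDEV of three to six independent experiments.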

CCRF-CEM = test: Cytotoxicity against human CCRF-CEM cells after 72 hrs by XTT assay; type: functional, cell-based
Outline: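 CCRF-CEM T-ALL cells incubated with compound for 72 h. XTT with phenazine methosulfate then added for 6 h at 37 °C, absorbance read at 450 and 630 nm. IC50 from six or seven concentrations by median-effect analysis; mean ± STDEV, n = 3.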

Escherichia coli = test: Induction of Escherichia coli pEGFP-N1 DNA interstrand cross-linking at 1 to 10 uM after 2 hrs by alkaline agarose gel shift assay
Outline: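 Plasmid pEGFP-N1 DNA (1500 ng) incubated with compound at 1, 5 and 10 μM in 3 mM NaCl/1 mM sodium phosphate pH 7.4/1 mM EDTA, 2 h at 37 °C. DNA then BamHI-linearized, EtOH-precipitated, denatured in 0.5 N NaOH/10 mM EDTA, run on 0.8% alkaline agarose at 4 °C (18 V, 22 h), stained with ethidium bromide.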

[8] = Cell cycle arrest in human CL141T cells assessed as accumulation at S phase at 0.5 x IC50 after 24 hrs by propidium iodide staining-based FACS flow cytometric analysis; type: functional; outline: as §2
[9] = target: T1, DNA topoisomerase 1 (Homo sapiens) (UniProt P11387); test: Inhibition of DNA topoisomerase 1 (unknown origin)-mediated relaxation of supercoiled pHOT DNA at 25 to 200 uM after 30 to 45 mins by agarose gel electrophoresis
T1 sequence (whole entry): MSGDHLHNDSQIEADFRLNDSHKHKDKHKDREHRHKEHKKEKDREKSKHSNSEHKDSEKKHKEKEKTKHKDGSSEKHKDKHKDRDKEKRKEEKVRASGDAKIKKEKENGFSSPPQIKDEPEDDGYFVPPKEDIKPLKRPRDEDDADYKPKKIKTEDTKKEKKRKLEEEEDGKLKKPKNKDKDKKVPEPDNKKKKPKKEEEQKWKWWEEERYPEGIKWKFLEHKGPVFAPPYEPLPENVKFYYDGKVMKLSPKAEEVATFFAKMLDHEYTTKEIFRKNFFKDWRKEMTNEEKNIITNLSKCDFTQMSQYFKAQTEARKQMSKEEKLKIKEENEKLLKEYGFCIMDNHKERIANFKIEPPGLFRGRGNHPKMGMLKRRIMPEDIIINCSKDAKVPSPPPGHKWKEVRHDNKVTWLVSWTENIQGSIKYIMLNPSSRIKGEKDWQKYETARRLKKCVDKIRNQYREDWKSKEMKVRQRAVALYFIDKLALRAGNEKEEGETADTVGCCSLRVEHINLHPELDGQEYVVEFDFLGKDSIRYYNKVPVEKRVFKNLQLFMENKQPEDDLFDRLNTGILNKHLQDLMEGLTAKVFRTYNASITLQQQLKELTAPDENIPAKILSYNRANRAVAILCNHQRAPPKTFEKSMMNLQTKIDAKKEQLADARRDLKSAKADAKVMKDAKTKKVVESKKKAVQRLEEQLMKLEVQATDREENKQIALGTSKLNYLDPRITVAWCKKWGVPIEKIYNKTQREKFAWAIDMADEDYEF
Outline: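 Supercoiled pHOT DNA (200 ng) and compound in 10 mM Tris-HCl pH 7.9 with 1 mM EDTA at 37 °C. Reaction started with 1 unit topo I, run 30−45 min, stopped with 10% SDS. Products separated on 1% agarose at 50 V for 90 min and stained with ethidium bromide.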

## Cc1c(CO)c(CO)c2n1Cc1c(c3ccccc3n1C)C2
HCT-116
  IC50: 1000 nM
NCI-H460
  Activity: Active
[1]
  IC50: 380 nM
[2]
  IC50: 960 nM
[3]
  inhibition: Dose-dependent effect
[4]
  Activity: Active
[5]
  Activity: Active
[6]
  IC50: 510 nM
[7]
  IC50: 120 nM
CCRF-CEM
  IC50: 40 nM
Escherichia coli
  Activity: Active
[8]
  Activity: Active
[9]
  inhibition: Active
